Reference: ChEMBL document CHEMBL3774312, “5-Substituted 3-isopropyl-7-[4-(2-pyridyl)benzyl]amino-1(2)H-pyrazolo[4,3-d]pyrimidines with anti-proliferative activity as potent and selective inhibitors of cyclin-dependent kinases” (Eur J Med Chem, 2016)
The source made the active and inactive calls. The rule behind the calls is not given here.

Assays:
[1] = molecular target: Cyclin-dependent kinase 2 (Homo sapiens) (UniProt P24941); assay: Inhibition of CDK2 in human G361 cells assessed as reduction in phosphorylation of RNA polymerase 2 at C-terminus at 1 uM incubated for 0.5 to 24 hrs by immunoblotting analysis; assay type: cell-based; settings: G-361
How it was run: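 Treated G361 cells were lysed in Laemmli buffer, run on SDS-PAGE and blotted to nitrocellulose. Blots were probed overnight with antibodies to RNA polymerase II phosphorylated at S5 and S2, and to total RNA polymerase II (ARNA-3). Peroxidase secondaries were then applied and signal was detected by ECL with a CCD camera.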

[2] = molecular target: Receptor tyrosine-protein kinase erbB-4 (Homo sapiens) (UniProt Q15303); assay: Inhibition of recombinant HER4 (unknown origin) assessed as residual activity at 1 uM relative to control
Sequence of Receptor tyrosine-protein kinase erbB-4 (Homo sapiens) (Q15303 whole entry): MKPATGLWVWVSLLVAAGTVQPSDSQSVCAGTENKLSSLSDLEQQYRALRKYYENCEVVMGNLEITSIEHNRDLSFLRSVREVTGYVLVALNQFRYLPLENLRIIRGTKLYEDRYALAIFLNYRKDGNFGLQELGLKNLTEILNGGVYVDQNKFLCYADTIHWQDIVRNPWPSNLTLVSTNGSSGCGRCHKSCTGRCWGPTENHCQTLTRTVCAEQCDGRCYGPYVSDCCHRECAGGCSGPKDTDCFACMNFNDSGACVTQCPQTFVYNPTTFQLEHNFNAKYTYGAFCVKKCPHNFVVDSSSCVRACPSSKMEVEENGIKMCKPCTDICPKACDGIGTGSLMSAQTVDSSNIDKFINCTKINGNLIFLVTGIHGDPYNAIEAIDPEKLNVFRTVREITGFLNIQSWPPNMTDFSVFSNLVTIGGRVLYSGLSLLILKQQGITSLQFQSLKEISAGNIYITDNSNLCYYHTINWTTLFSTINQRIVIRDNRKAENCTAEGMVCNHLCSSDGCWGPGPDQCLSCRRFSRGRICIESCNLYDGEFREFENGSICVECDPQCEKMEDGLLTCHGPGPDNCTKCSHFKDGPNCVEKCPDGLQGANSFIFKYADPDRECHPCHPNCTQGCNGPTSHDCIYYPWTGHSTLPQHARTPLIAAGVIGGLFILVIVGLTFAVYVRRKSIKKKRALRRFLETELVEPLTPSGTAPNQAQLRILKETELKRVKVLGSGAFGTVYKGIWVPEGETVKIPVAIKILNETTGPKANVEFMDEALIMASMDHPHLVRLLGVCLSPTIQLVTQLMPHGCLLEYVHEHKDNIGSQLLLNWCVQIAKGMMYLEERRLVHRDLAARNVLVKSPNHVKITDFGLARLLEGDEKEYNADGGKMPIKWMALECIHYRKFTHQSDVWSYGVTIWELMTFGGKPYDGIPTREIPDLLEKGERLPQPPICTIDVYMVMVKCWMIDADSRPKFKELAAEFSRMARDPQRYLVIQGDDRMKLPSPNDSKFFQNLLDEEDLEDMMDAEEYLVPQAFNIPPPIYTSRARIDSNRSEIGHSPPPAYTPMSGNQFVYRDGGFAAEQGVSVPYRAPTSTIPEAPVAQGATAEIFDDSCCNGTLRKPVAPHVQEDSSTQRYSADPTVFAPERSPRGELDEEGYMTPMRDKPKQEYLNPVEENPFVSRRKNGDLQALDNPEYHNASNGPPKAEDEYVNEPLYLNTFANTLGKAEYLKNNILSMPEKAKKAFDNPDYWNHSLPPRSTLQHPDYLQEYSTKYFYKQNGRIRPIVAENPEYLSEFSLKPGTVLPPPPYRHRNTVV

[3] = molecular target: Cyclin-dependent kinase 1 (Homo sapiens, UniProt P06493); assay: Inhibition of CDK1 (unknown origin)
Sequence of Cyclin-dependent kinase 1 (P06493 whole entry): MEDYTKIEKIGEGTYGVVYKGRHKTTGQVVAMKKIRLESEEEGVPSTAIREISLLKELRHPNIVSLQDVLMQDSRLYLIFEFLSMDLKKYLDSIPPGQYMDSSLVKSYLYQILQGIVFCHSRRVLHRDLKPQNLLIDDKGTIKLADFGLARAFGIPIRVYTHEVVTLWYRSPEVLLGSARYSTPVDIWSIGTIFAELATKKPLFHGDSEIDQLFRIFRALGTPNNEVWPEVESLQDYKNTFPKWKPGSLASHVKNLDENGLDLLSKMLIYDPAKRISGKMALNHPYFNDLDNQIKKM

[4] = molecular target: Interleukin-1 receptor-associated kinase 4 (Homo sapiens) (UniProt Q9NWZ3); assay: Inhibition of recombinant IRAK4 (unknown origin) assessed as residual activity at 1 uM relative to control
Sequence of Interleukin-1 receptor-associated kinase 4 (Homo sapiens) (Q9NWZ3 whole entry): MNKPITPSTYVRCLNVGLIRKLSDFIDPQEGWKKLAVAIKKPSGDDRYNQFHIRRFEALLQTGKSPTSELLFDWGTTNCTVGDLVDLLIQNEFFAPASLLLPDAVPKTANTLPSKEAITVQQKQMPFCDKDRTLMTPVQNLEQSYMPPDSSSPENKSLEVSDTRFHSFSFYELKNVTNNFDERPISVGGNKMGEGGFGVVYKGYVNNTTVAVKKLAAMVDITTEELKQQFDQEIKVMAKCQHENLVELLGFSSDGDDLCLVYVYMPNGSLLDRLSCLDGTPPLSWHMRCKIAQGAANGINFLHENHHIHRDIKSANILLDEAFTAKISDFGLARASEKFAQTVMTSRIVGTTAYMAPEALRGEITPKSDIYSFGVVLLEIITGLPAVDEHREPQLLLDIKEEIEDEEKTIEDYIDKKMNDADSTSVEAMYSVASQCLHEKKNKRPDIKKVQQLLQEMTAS

[5] = molecular target: Serine/threonine-protein kinase STK11 (Homo sapiens) (UniProt Q15831); assay: Inhibition of recombinant LKB1 (unknown origin) assessed as residual activity at 1 uM relative to control
Sequence of Serine/threonine-protein kinase STK11 (Homo sapiens) (Q15831 whole entry): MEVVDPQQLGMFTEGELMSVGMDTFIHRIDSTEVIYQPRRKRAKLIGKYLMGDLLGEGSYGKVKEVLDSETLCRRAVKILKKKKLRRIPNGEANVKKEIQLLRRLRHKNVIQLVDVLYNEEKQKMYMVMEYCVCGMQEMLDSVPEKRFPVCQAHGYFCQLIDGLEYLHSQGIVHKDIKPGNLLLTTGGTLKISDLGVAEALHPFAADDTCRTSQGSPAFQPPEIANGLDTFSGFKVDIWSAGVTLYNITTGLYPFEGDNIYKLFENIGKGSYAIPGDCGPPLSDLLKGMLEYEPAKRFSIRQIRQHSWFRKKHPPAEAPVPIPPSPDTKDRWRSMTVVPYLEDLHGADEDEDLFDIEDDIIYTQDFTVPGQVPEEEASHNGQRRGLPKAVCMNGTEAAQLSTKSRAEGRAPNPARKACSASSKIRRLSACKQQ

[6] = molecular target: Cyclin-dependent kinase 7 (Homo sapiens, UniProt P50613); assay: Inhibition of CDK7 (unknown origin)
Sequence of Cyclin-dependent kinase 7 (P50613 whole entry): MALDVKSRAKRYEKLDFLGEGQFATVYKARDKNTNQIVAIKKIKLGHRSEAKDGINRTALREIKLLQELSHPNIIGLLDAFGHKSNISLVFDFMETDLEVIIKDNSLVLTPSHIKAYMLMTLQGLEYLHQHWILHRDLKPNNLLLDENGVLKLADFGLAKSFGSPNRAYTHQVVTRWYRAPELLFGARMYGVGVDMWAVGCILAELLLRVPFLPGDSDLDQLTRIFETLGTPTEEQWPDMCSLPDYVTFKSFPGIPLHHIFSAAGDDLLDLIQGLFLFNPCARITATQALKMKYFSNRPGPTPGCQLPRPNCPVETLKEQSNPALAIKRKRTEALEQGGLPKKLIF

[7] = molecular target: Cyclin-dependent kinase 4 (Homo sapiens, UniProt P11802); assay: Inhibition of CDK4 (unknown origin)
Sequence of Cyclin-dependent kinase 4 (P11802 whole entry): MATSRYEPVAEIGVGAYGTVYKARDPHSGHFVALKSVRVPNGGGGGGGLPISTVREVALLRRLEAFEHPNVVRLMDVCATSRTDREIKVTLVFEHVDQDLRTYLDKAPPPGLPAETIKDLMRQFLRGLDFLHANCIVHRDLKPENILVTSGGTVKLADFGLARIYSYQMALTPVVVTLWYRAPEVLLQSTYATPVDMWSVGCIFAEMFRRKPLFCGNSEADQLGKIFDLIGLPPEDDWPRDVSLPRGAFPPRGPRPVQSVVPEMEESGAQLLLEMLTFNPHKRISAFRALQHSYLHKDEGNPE

[8] = molecular target: Tyrosine-protein kinase SYK (Homo sapiens) (UniProt P43405); assay: Inhibition of recombinant SYK (unknown origin) assessed as residual activity at 1 uM relative to control
[9] = molecular target: Receptor-interacting serine/threonine-protein kinase 2 (Homo sapiens) (UniProt O43353); assay: Inhibition of recombinant RIPK2 (unknown origin) assessed as residual activity at 1 uM relative to control
Sequence of Receptor-interacting serine/threonine-protein kinase 2 (Homo sapiens) (O43353 whole entry): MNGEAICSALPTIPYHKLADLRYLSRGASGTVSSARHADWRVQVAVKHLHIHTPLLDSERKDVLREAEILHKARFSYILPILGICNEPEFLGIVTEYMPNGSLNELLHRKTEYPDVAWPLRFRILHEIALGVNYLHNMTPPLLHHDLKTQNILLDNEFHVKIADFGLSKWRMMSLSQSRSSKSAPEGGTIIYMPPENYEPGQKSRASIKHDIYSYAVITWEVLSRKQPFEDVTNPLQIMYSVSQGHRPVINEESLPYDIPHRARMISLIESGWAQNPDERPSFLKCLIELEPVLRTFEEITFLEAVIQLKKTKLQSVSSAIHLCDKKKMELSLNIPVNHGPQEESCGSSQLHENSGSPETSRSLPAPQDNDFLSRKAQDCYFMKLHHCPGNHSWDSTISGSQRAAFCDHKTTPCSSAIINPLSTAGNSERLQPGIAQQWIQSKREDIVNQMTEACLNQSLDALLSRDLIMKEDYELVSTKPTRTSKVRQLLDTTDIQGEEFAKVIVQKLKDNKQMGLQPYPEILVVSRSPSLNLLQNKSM

HCT-116 = assay: Induction of apoptosis in human HCT116 cells assessed as PARP1 cleavage incubated for 24 hrs by immunoblotting analysis; assay type: functional, cell-based
How it was run: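 HCT-116 cells were treated with different doses for 24 h and harvested into Laemmli buffer. Proteins were separated by SDS-PAGE and blotted to nitrocellulose. Membranes were probed overnight with primary antibodies (anti-PARP F-2, anti-Mcl-1 S-19, anti-p53 DO-1), then with peroxidase secondaries. Bands were detected by ECL with a CCD camera, with tubulin as loading control.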

MCF7 = assay: Cell cycle arrest in BrdU pulse-labelled human MCF7 cells assessed as accumulation at late S phase at 8 to 250 nM after 24 hrs by propidium iodide staining based flow cytometry; assay type: functional
[10] = molecular target: Glycogen synthase kinase-3 beta (Homo sapiens) (UniProt P49841); assay: Inhibition of recombinant GSK3beta (unknown origin) assessed as residual activity at 1 uM relative to control
Sequence of Glycogen synthase kinase-3 beta (Homo sapiens) (P49841 whole entry, looked up): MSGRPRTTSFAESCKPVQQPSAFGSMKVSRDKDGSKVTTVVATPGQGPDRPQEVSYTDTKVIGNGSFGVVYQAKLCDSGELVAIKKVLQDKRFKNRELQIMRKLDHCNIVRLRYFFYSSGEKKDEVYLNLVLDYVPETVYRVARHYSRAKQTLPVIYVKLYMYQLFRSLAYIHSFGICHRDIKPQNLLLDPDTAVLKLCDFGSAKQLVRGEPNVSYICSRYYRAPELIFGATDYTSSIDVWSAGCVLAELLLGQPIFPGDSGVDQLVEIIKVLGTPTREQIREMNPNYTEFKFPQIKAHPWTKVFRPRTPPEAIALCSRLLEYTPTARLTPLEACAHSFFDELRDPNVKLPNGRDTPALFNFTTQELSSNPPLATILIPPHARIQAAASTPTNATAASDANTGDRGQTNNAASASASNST

[11] = molecular target: Ribosomal protein S6 kinase alpha-5 (Homo sapiens) (UniProt O75582); assay: Inhibition of recombinant MSK1 (unknown origin) assessed as residual activity at 1 uM relative to control
Sequence of Ribosomal protein S6 kinase alpha-5 (Homo sapiens) (O75582 whole entry, looked up): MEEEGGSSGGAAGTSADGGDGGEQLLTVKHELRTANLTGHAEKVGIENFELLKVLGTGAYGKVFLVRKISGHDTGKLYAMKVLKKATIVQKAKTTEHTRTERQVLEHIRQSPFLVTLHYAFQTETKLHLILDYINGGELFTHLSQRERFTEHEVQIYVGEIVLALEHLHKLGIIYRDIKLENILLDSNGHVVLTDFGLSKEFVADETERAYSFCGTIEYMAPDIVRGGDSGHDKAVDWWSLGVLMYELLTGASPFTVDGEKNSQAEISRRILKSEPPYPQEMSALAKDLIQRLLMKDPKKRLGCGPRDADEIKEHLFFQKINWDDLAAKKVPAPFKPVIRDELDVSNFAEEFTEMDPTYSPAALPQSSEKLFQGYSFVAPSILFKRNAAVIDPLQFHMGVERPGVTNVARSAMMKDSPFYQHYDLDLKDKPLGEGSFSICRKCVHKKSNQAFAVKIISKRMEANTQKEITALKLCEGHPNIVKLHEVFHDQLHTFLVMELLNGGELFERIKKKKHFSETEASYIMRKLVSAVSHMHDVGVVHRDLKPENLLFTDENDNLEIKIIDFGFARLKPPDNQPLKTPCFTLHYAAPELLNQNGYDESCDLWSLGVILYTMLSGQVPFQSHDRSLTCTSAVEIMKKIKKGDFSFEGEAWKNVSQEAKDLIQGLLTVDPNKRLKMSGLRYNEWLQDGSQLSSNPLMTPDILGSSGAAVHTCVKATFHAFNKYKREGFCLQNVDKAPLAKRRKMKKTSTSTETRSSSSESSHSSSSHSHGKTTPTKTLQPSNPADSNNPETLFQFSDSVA

CC(O)CNc1nc(NCc2ccc(-c3ccccn3)cc2)c2[nH]nc(C(C)C)c2n1 (stereo not drawn)
inhibition [1]: Active
Activity [2]: > 100%
IC50 [3]: 0.777 µM
Activity [4]: > 100%
Activity [5]: 82%
IC50 [6]: 2.78 µM
IC50 [7]: > 2 µM
Activity [8]: > 100%
Activity [9]: > 100%
Activity (HCT-116): Dose-dependent effect
Activity (MCF7): Active
Activity [10]: > 100%
Activity [11]: 97%
